In ChEMBL document CHEMBL3763092, “Design and synthesis of pyrrolobenzodiazepine-gallic hybrid agents as p53-dependent and -independent apoptogenic signaling in melanoma cells” (Eur J Med Chem, 2016):
Active and inactive are the calls of the source. The calls are words filed in the database; no cut-off is given here.

Tests used:
[1] = Cytotoxicity against p53 knockout human H1299 cells assessed as cell viability at 1 uM after 24 hrs by MTT assay; assay type: functional; conditions: NCI-H1299, 24 h, read-out: Activity
Summary of the method: (§1)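 Cells were exposed to compound at 1 µM for 24 h, then growth and viability were read by MTT assay. Media: A375 in DMEM; RPMI7951 and MCF-7 in MEM; A549 in RPMI1640; H1299 in DMEM-F12; all with 10% FCS and penicillin/streptomycin, at 37 °C and 5% CO2. Fibroblasts came from adult foreskin. DMSO stocks were 10 mM.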

[2] = Cytotoxicity against human RPMI7951 cells expressing p53 mutant assessed as cell viability at 1 uM after 24 hrs by MTT assay; assay type: functional; conditions: RPMI-7951, 24 h, read-out: Activity; summary of the method: as §1
[3] = system: A-375; assay: Cytotoxicity against human A375 cells expressing p53 wild type assessed as cell viability at 1 uM after 24 hrs by MTT assay; assay type: functional; conditions: A-375, 24 h, read-out: Activity; summary of the method: as §1
[4] = system: A549; assay: Cytotoxicity against human A549 cells assessed as cell viability at 1 uM after 24 hrs by MTT assay; assay type: functional; conditions: A549, 24 h, read-out: Activity; summary of the method: as §1
[5] = Cytotoxicity against human fibroblast cells expressing p53 wild type assessed as cell viability at 1 uM after 24 hrs by MTT assay; assay type: cell-based; conditions: read-out: Activity; summary of the method: as §1
[6] = system: MCF7; assay: Cytotoxicity against human MCF7 cells expressing p53 wild type assessed as cell viability at 1 uM after 24 hrs by MTT assay; assay type: functional; conditions: MCF7, 24 h, read-out: Activity; summary of the method: as §1
[7] = system: A-375; assay: Induction of apoptosis in human A375 cells expressing p53 wild type assessed as increase in cleaved PARP levels at 0.5 uM after 24 hrs by western blot analysis; assay type: functional, cell-based
Summary of the method: (§2)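 A375 cells were exposed to 0.5 µM for 24 h, and lysates were immunoblotted with specific antibodies (p53, Cdc25c, p-Chk1, Bcl-xL, PARP, caspase-3). GAPDH served as loading control. Three independent experiments.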

[8] = system: A-375; assay: Induction of apoptosis in human A375 cells expressing p53 wild type assessed as increase in cleaved caspase-3 levels at 0.5 uM after 24 hrs by western blot analysis; assay type: functional, cell-based; summary of the method: as §2
[9] = system: A-375; assay: Induction of apoptosis in human A375 cells expressing p53 wild type assessed as increase in p53 levels at 0.5 uM after 24 hrs by western blot analysis; assay type: functional, cell-based; summary of the method: as §2
[10] = system: A-375; assay: Induction of apoptosis in human A375 cells expressing p53 wild type assessed as decrease in Bcl-xl levels at 0.5 uM after 24 hrs by western blot analysis; assay type: functional, cell-based; summary of the method: as §2
[11] = system: A-375; assay: Induction of apoptosis in human A375 cells transfected with siRNA p53 assessed as decrease in lysosomal H+ concentration at 0.5 uM after 24 and 48 hrs by flow cytometric analysis; assay type: functional, cell-based
Summary of the method: (§3)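 Cells were loaded with LysoTracker Green (75 nM) for 15 min at 37 °C before treatment with 0.5 µM for the indicated times. After washing, mean fluorescence was quantified by flow cytometry. For p53 knockdown, A375 cells (6 × 10^4/well, antibiotic-free DMEM) were transfected with 30 nM tp53 siRNA or non-target siRNA using Lipofectamine RNAiMAX and harvested at 24 h.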

[12] = system: A-375; assay: Effect on cell cycle distribution in human A375 cells expressing p53 wild type assessed as number of cells at S-phase at 0.5 uM after 24 hrs by FACS analysis (reference value: 13.8 %); assay type: functional
[13] = system: A-375; assay: Induction of apoptosis in human A375 cells expressing p53 wild type assessed as increase in p53 mRNA level by RT- qPCR analysis; assay type: functional, cell-based; conditions: TDE = time-dependent effect
Summary of the method: (§4)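 Quantitative real-time PCR on A375 cells over a time course, measuring p53, bax and bcl-xl mRNA normalized to GAPDH mRNA.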

[14] = system: A-375; assay: Induction of apoptosis in human A375 cells expressing p53 wild type assessed as decrease in mitochondrial membrane potential at 0.5 uM after 12 hrs by DiOC6 dye based flow cytometry; assay type: functional, cell-based
Summary of the method: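 A375 cells were treated with 0.5 µM for 0, 12 and 24 h, labeled with DiOC6 and analyzed by flow cytometry. Three independent experiments.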

[15] = system: A-375; assay: Induction of apoptosis in human A375 cells expressing p53 wild type assessed as increase in bax mRNA level by RT- qPCR analysis; assay type: functional, cell-based; conditions: TDE = time-dependent effect; summary of the method: as §4
[16] = system: A-375; assay: Effect on cell cycle distribution in human A375 cells expressing p53 wild type assessed as number of cells at G0/G1 phase at 0.5 uM after 24 hrs by FACS analysis Rvb = 74.1 %); assay type: functional
[17] = system: A-375; assay: Induction of DNA lesion in human A375 cells expressing p53 wild type assessed as increase in 8-oxoguanine expression at 0.5 uM after 24 hrs by immunohistochemical analysis; assay type: functional, cell-based
Summary of the method: (§5)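 A375 cells on coverslips (1 × 10^4) were treated with 0.5 µM for 24 h. Cells were fixed in 4% formaldehyde for 5 min at 4 °C, permeabilized with 0.5% Triton X-100, and blocked with 5% BSA at 37 °C for 45 min. Primary antibodies were applied for 1 h at RT: mouse anti-p-ATR and anti-p-ATM 1:1000, anti-8-oxoguanine 1:250, COX IV and cytochrome c 1:1000. Secondary antibodies (rhodamine for 8-oxoguanine) followed for 30 min. DAPI counterstain.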

[18] = system: A-375; assay: Induction of apoptosis in human A375 cells expressing p53 wild type assessed as decrease in bcl-xl mRNA level by RT- qPCR analysis; assay type: functional, cell-based; conditions: TDE = time-dependent effect; summary of the method: as §4
[19] = system: A-375; assay: Cytotoxicity against human A375 cells expressing p53 wild type assessed as colony formation at 0.5 uM after 10 days by SRB assay; assay type: functional, cell-based
Summary of the method: (§6)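 Cells were seeded at 100 per well and treated from the second day. Medium containing 0.5 µM agent was renewed every 3 days. After 10 days of treatment, colonies were stained with SRB and photographed. Three independent experiments.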

[20] = system: A-375; assay: Induction of apoptosis in human A375 cells expressing p53 wild type assessed as lysosomal H+ concentration at 0.5 uM after 24 and 48 hrs by flow cytometric analysis; assay type: functional, cell-based; summary of the method: as §3
[21] = system: RPMI-7951; assay: Induction of apoptosis in human RPMI7951 cells expressing p53 mutant assessed as decrease in lysosomal H+ concentration at 0.5 uM after 24 and 48 hrs by flow cytometric analysis; assay type: functional, cell-based; summary of the method: as §3
[22] = system: A-375; assay: Induction of reactive oxygen species generation in human A375 cells expressing p53 wild type assessed as increase in intracellular H2O2 level at 0.5 uM after 24 hrs by DCFH-DA staining based fluorescence analysis; assay type: functional, cell-based
Summary of the method: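 A375 cells were treated with 0.5 µM for 0, 12 and 24 h and stained with DCFH-DA to detect intracellular H2O2.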

[23] = system: A-375; assay: Induction of DNA damage in human A375 cells expressing p53 wild type assessed as increase in ATR/ATM activation at 0.5 uM after 24 hrs by immuohistochemistry analysis; assay type: functional, cell-based; summary of the method: as §5
[24] = system: RPMI-7951; assay: Induction of apoptosis in human RPMI7951 cells expressing p53 mutant assessed as PARP cleavage at 0.5 uM after 24 hrs by western blot analysis; assay type: functional, cell-based
[25] = system: A-375; assay: Decrease in Cdc25c level in human A375 cells expressing p53 wild type at 0.5 uM after 24 hrs by western blot analysis; assay type: functional, cell-based; summary of the method: as §2
[26] = system: A-375; assay: Increase in Chk1 phosphorylation in human A375 cells expressing p53 wild type at 0.5 uM after 24 hrs by western blot analysis; assay type: functional, cell-based; summary of the method: as §2
[27] = system: RPMI-7951; assay: Induction of apoptosis in human RPMI7951 cells expressing p53 mutant assessed as increased release of cathepsin D to cytosol at 0.5 uM by immunofluorescent staining analysis; assay type: functional, cell-based
Summary of the method: (§7)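 RPMI7951 cells on coverslips (1 × 10^4) were treated with 0.5 µM for 24 h. Immunofluorescence steps: fixation in 4% formaldehyde, permeabilization with 0.5% Triton X-100, blocking with 5% BSA. Primary antibodies: rabbit anti-cathepsin D and mouse anti-LAMP-1 at 1:500, cytochrome c and COX IV at 1:1000, 1 h at RT. Secondary antibodies for 30 min. DAPI counterstain.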

[28] = system: A-375; assay: Effect on cell cycle distribution in human A375 cells expressing p53 wild type assessed as number of cells at subG1 phase at 0.5 uM after 24 hrs by FACS analysis (reference value: 1 %); assay type: functional
[29] = system: RPMI-7951; assay: Induction of apoptosis in human RPMI7951 cells expressing p53 mutant assessed as increased release of cytochrome c to cytosol at 0.5 uM by immunofluorescent staining analysis; assay type: functional, cell-based; summary of the method: as §7
[30] = system: A-375; assay: Effect on cell cycle distribution in human A375 cells expressing p53 wild type assessed as number of cells at G2/M phase at 0.5 uM after 24 hrs by FACS analysis (reference value: 12.1 %); assay type: functional
[31] = system: A-375; assay: Induction of apoptosis in human A375 cells expressing p53 wild type assessed as increase release of cytochrome c from mitochondria to cytosol at 0.5 uM after 24 hrs by immunofluorescence analysis; assay type: functional, cell-based; summary of the method: as §5
[32] = system: RPMI-7951; assay: Cytotoxicity against human RPMI7951 expressing p53 mutant cells assessed as colony formation at 0.5 uM after 10 days by SRB assay; assay type: functional, cell-based; summary of the method: as §6

COc1cc2c(cc1OCCCCNC(=O)c1cc(OC)c(OC)c(OC)c1)N=C[C@@H]1CCCN1C2=O
viability at 1 µM [1]: 95% | viability at 1 µM [2]: 83% | viability at 1 µM [3]: 79.5% | viability at 1 µM [4]: 100% | viability at 24 h, 1 µM [5]: 98.2% | viability at 1 µM [6]: 96.3%

COc1cc2c(cc1OCCCOc1cc(OC)c(OC)c(OC)c1)N=C[C@@H]1CCCN1C2=O
viability at 1 µM [1]: 71.9% | viability at 1 µM [2]: 59.5% | viability at 1 µM [3]: 69.7% | Activity [7]: Active | viability at 1 µM [4]: 88.7% | Activity [8]: Active | Activity [9]: Active | viability at 24 h, 1 µM [5]: 97.3% | viability at 1 µM [6]: 51.7% | Activity [10]: Active

COc1cc2c(cc1OCCCCCNC(=O)c1cc(OC)c(OC)c(OC)c1)N=C[C@@H]1CCCN1C2=O
viability at 1 µM [1]: 96.9% | viability at 1 µM [2]: 111% | viability at 1 µM [3]: 74.7% | viability at 1 µM [4]: 96.8% | viability at 24 h, 1 µM [5]: 98.7% | viability at 1 µM [6]: 101%

COc1cc2c(cc1OCCCCCOc1cc(OC)c(OC)c(OC)c1)N=C[C@@H]1CCCN1C2=O
Activity [11]: Active | viability at 1 µM [1]: 69.4% | Activity [12]: 37% | viability at 1 µM [2]: 64.6% | viability at 1 µM [3]: 37.7% | Activity [13]: tde | Activity [14]: Active | Activity [15]: tde | Activity [7]: Active | Activity [16]: 45.8% | Activity [17]: Active | Activity [18]: tde | inhibition [19]: Active | Activity [20]: inactive | viability at 1 µM [4]: 78% | Activity [21]: Active | Activity [22]: Active | Activity [23]: Active | Activity [24]: Active | Activity [8]: Active | inhibition [25]: Active | Activity [26]: Active | Activity [27]: Active | Activity [9]: Active | viability at 24 h, 1 µM [5]: 111% | Activity [28]: 16% | Activity [29]: Active | Activity [30]: 4.2% | Activity [31]: Active | inhibition [32]: Active | viability at 1 µM [6]: 55% | Activity [10]: Active

COc1cc2c(cc1OCCCCCCOc1cc(OC)c(OC)c(OC)c1)N=C[C@@H]1CCCN1C2=O
viability at 1 µM [1]: 90.2% | viability at 1 µM [2]: 55.9% | viability at 1 µM [3]: 84.8% | Activity [7]: Active | viability at 1 µM [4]: 101% | Activity [8]: Active | Activity [9]: Active | viability at 24 h, 1 µM [5]: 93.4% | viability at 1 µM [6]: 79% | Activity [10]: Active

COc1cc2c(cc1OCCCCCCNC(=O)c1cc(OC)c(OC)c(OC)c1)N=C[C@@H]1CCCN1C2=O
viability at 1 µM [1]: 92.4% | viability at 1 µM [2]: 69.6% | viability at 1 µM [3]: 86.5% | viability at 1 µM [4]: 101% | viability at 24 h, 1 µM [5]: 94.9% | viability at 1 µM [6]: 95.4%

COc1cc2c(cc1OCCCNC(=O)c1cc(OC)c(OC)c(OC)c1)N=C[C@@H]1CCCN1C2=O
viability at 1 µM [1]: 96.4% | viability at 1 µM [2]: 97.7% | viability at 1 µM [3]: 82.6% | viability at 1 µM [4]: 96.1% | viability at 24 h, 1 µM [5]: 101% | viability at 1 µM [6]: 94.6%
